Assay outcomes: PubChem BioAssay, several laboratories
The list is not random: actives were taken first. Their share in the collection is about 3.3%.
Exocytosis inh – lytic granule exocytosis inhibition. TALL-104 LAMP-1 surface exposure, flow cytometry; cells stimulated with thapsigargin and PMA. inhibition, % at 10 µM. actives 0.66% (n = 360,000). AID 651702;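 active = inhibition above about 55%, limit read from the data; inconclusive = no clear call, values can overlap the other calls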
ABCB6 inh 2 – blocks the human ABCB6 transporter. K562-ABCB6 porphyrin accumulation, flow cytometry, 1 h; hits give low values. Q9NP58. fluorescence ratio to DMSO, % at 10 µM. actives 0.19% (n = 360,000);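 active = fluorescence ratio to DMSO below 75%, the collection mean minus 3 SD; inconclusive = too few cells collected in the well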;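 note: signal is porphyrin accumulated inside mitochondria; lower ratio means ABCB6 inhibition with less porphyrin fluorescence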
Arr AP2 block – blocks beta-arrestin peptide binding to AP2 adaptin | FITC-arrestin peptide / GST-AP2 beads, flow cytometry; AP2 beta2 appendage carries R879A mutation | inhibition, % at 10 µM | actives 0.31% (n = 340,000) | AID 504490;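 active = inhibition above a set limit, near 3 SD of compounds lacking own fluorescence, cut at about 54% in these data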
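test system = AP2 appendage R879A on GSH beads | buffer or medium = PBS plus Tween 20 (0.05%) and BSA (0.1%) | incubation = 12 min plus 1 h, RT | detection = bead flow cytometry, FITC channel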
Myeloid diff MLP – compounds promoting myeloid differentiation | calls only at 10 µM | actives 1% (n = 360,000) | AID 624256 | ER-HoxA9 myeloid progenitors, lysozyme-GFP differentiation, flow cytometry;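 active = normalized GFP-positive differentiation at or above the plate's own cutoff, the solvent-only control mean plus 3 SD; inconclusive = no clear call, values can overlap the other calls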;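 note: cells exposed to compound for four days before flow analysis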
ATG4B inhibitor – blocks human ATG4B protease cleavage of LC3 substrate; Q9Y4P1; ATG4B cleavage of LC3-PLA2, NBD-HPC fluorescence, 1 h; inhibition, % at 8.33 µM; actives 0.51% (n = 340,000); AID 504462; in the data active = inhibition above about 40%
CendR NRP1 mod – alters CendR peptide binding to human NRP-1 | actives 0.85% (n = 360,000) | inhibition, % at 25 µM | O14786 | FAM-RPARPAR peptide binding to NRP-1, fluorescence polarization;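 active = inhibition or corrected inhibition above about 18%, plus a signal ratio from 0.5 to 1.5, limit read from the data, passing the limit was not always enough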
ATG4B confirm – confirmation of human ATG4B inhibitors. shares compounds with ATG4B inhibitor. ATG4B protease fluorescent substrate cleavage assay. inhibition, % at 8.33 µM. actives 92% (n = 320). AID 504757; in the data active = inhibition above about 39%
PLA2 counter – PLA2 (human) inhibition in ATG4B counter-screen; shares compounds with ATG4B inhibitor; purified PLA2, NBD-C6-HPC fluorescence, 45 min; inhibition, % at 8.33 µM; actives 66% (n = 1,600); AID 588402; in the data active = inhibition above about 50%
Numbers stand for hits; i = inactive; ? = inconclusive; nt = not tested or not shown.

SMILES	Exocytosis inh	ABCB6 inh 2	Arr AP2 block	Myeloid diff MLP	ATG4B inhibitor	CendR NRP1 mod	PLA2 counter	others
Cc1ccc(/C(=N\S(=O)(=O)c2ccc(Br)cc2)Nc2ccccc2C)cc1	i	i	i	i	i	i	nt
Cc1ccc(O)c(N=Cc2cc(Cc3ccccc3)cc([N+](=O)[O-])c2O)c1	i	i	i	i	79.3	i	75.6
Cc1c(Cl)c([N+](=O)[O-])nn1Cc1ccc(C(=O)N/N=C\c2cccc(Br)c2)o1	i	i	i	i	58	i	68
CC1CCCCN1C(=O)CN(C)S(=O)(=O)c1cccc2nsnc12 (centres undefined)	i	i	i	i	i	i	nt
O=C1CC(c2ccccc2Cl)CC(O)=C1C=Nc1ccccc1 (centres undefined)	i	i	i	i	53	i	53
OC[C@@H]1CN(Cc2ccco2)C[C@H](n2cnc3c(NC4CC4)ncnc32)O1	i	i	nt	i	nt	i	nt
O=C(Oc1c(-c2ccccc2)c(=O)n2c3c(cccc13)CC2)c1ccc(F)cc1	i	i	i	i	65.7	i	i	ATG4B confirm=61.6
Cc1cc2c(cc1C)NC(C)CC(=O)N2 (centres undefined)	i	i	i	i	i	i	nt
O=C1NC(c2ccccc2O)Nc2ccccc21 (centres undefined)	i	i	i	i	i	i	nt
CC1=Nc2cc(C(=O)N3CCCCC3)ccc2Sc2ccc(C)cc21	i	i	i	i	52	i	i
CCN(Cc1ccc2c(c1)OCCO2)C(=O)CSc1nc(C)nc2sc(C)c(C)c12	i	i	i	i	46.8	i	67.6
COc1cccc(-c2csc(/C(C#N)=C/Nc3cc4oc5ccccc5c4cc3OC)n2)c1	i	i	i	i	i	i	nt
Cc1ccc2c(c1)[nH]c1c(N3CCN(Cc4ccccc4)CC3)ncnc12	i	i	i	i	62	i	79
CCCCC(CC)CN=C(N)NC(N)=NCCCCCCN=C(N)NC(N)=NCC(CC)CCCC (centres undefined)	i	i	i	?	69.5	i	i	ATG4B confirm=i
Cc1cc2oc3ccc(NCCCn4ccnc4)cc3c(=O)c2cc1C	i	i	i	i	i	i	nt
CC(=O)c1cccc(S(=O)(=O)NCCC(=O)Nc2ccc(S(N)(=O)=O)cc2)c1	i	i	i	i	i	i	nt
CC(C)n1c(=O)[nH][nH]c1=S	i	i	i	i	i	i	nt
NS(=O)(=O)c1cc(C(=O)Nc2ccc3c(c2)OCCCO3)ccc1Cl	i	i	i	nt	i	i	nt
O=C(/C=C/c1cccnc1)c1ccc([N+](=O)[O-])cc1	i	i	i	i	i	i	nt
CS(=O)(=O)N(CC(=O)Nc1cccc([N+](=O)[O-])c1)c1ccccc1	i	i	i	i	i	i	nt
COc1ccc(C2=NOC(Cn3nc(C(=O)NCc4cccc(Br)c4)cc3-c3ccccc3)C2)cc1 (centres undefined)	i	i	i	i	53	i	59
O=S(=O)(c1ccccc1)N1CCN(c2cccc(Cl)c2)CC1	i	i	i	i	51	i	61
COc1ccc(C=O)cc1CN1CCCN(Cc2ccccc2F)S1(=O)=O	i	i	i	i	53	i	56
O=C(N/N=C/c1coc2ccccc2c1=O)c1cc(Br)c(O)c(Br)c1	i	i	i	i	i	i	nt
O=C1C2C3C=CC(C3)C2C(=O)N1/N=C/c1cn(Cc2ccccc2)c2ccccc12 (centres undefined)	i	i	i	i	47.9	i	57.0
CCOC(=O)C1=C(c2ccccc2)NC(N)=NC1c1ccc(OCc2ccc(C(=O)OC)cc2)cc1 (centres undefined)	i	i	i	i	46	i	53
CC(OC(=O)CCc1c[nH]c2ccccc12)C(=O)c1ccccc1 (centres undefined)	i	i	i	i	i	i	nt
OCCNc1nc(SCc2ccccc2)nc2sc3c(c12)CCC3	i	i	i	i	69	i	90
O=C(CCCOc1ccc(Cl)cc1Cl)N1CCc2ccccc2C1	i	i	i	i	49.6	29.4	50.9
